In the library only some 3.5% were active in any assay of this set; here they are far more common.
WT yeast gro inh: growth inhibition of WT yeast, mitochondrial fusion screen; mitochondrial fusion phenotypic screen, WT strain; inhibition, % at 10 µM; actives 2.1% (n = 190,000); in the data active = inhibition above about 58%; tested in S. cerevisiae
ABCB1 inh: blocks JC-1 efflux by human ABCB1 transporter; P08183; CCRF-Adr cells, flow cytometry; inhibition, % at 6.6 µM; actives 0.067% (n = 190,000); AID 1326; in the data active = inhibition above about 40%;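 also: 0% = vehicle and 100% = reference inhibitor; higher value means more JC-1 retained so stronger ABCB1 efflux block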
MEKK2mut PB1 HTS: signal of MEK5 binding to mutant human MEKK2 PB1 domain; actives 0.35% (n = 290,000); percent response, % at 10 µM; bead flow cytometry, Alexa488-MEK5 binding to MEKK2 mutant; in the data active = percent response above about 24%, passing the limit was not always enough
MEKK3 PB1 HTS: MEKK3-MEK5 PB1 interaction, increase or decrease; Q99759; bead-based flow cytometry, Alexa488-MEK5 binding to MEKK3; actives lie on both sides; 0 = blocked by unlabeled MEK5, 100 = vehicle; binding response (% of control), % at 10 µM; actives 1.4% (n = 290,000);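 active = binding response more than 3 SD above or below the average of its plate-row segment, actives on both sides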;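 also: Alexa488 bead fluorescence after subtracting the streptavidin-only scavenger bead signal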
ABCG2 inh: blocks JC-1 efflux by human ABCG2 transporter; actives 0.1% (n = 190,000); Q9UNQ0; IgMXP3 cells, flow cytometry; inhibition, % at 6.6 µM; AID 1325;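 active = inhibition above 80%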;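 also: 0% = DMSO and 100% = nicardipine control wells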
Target sequence (Q9UNQ0 whole entry, looked up): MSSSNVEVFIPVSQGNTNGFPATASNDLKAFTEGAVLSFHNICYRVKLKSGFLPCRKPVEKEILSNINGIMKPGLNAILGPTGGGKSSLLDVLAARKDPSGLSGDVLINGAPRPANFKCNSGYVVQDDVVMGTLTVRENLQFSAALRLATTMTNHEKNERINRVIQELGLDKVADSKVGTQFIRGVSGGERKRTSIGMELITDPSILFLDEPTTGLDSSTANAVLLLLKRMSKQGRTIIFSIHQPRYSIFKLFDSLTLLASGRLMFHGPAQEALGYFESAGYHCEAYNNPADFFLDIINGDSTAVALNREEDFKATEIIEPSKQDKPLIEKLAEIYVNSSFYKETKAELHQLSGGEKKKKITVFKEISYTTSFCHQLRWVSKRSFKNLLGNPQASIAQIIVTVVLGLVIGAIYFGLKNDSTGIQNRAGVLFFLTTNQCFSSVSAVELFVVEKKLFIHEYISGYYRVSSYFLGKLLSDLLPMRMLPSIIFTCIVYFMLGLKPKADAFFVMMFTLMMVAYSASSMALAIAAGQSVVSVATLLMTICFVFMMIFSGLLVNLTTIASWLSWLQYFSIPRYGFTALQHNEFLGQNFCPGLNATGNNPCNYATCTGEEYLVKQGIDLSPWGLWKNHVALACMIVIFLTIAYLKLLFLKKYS
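Test system: ABCG2 IgMXP3 and barcoded ABCB1 CCRF-Adr cell mix; Schedule: cells with compound and JC-1, 10 min at 25 °C, rotating, no wash; Technique: flow cytometry of retained JC-1 fluorescence; Measure: % inhibition of efflux relative to nicardipine and DMSO; Controls: nicardipine high and DMSO low controls.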
MEKK2 WT-MEK5: raises or lowers MEK5 binding to wildtype human MEKK2 PB1 domain. Q9Y2U5. bead flow cytometry, Alexa488-MEK5 binding to MEKK2 WT; actives lie on both sides. binding response (% of control), % at 10 µM. actives 1.1% (n = 290,000). AID 1531; in the data active = binding response below about 67% or above about 130%
Numbers without * were called inactive; nt = not tested or not shown.

SMILES	WT yeast gro inh	ABCB1 inh	MEKK2mut PB1 HTS	MEKK3 PB1 HTS	ABCG2 inh	MEKK2 WT-MEK5
CC1C(=NO)C(C)C(c2ccccc2)NC1c1ccccc1 (configuration not stated)	-3	nt	0	99	nt	98
Cc1cccc(N=Nc2c(C)nn(-c3ccccc3)c2N)c1C	83*	2	1	102	27	98
Cc1ccccc1Nc1cccc2nonc12	11	0	1	99	5	98
CCCCOP(=O)(c1ccc(N(C)C)cc1)C(Nc1ccccc1)c1ccccc1 (configuration not stated)	81*	1	2	103	1	103
C=CCSc1nnc(-c2cc3c(s2)-c2ccccc2CC3)o1	66*	-3	-4	108	-2	105
OC(COc1ccc2ccccc2c1Br)Cn1ccnc1 (configuration not stated)	71*	1	21	104	6	119
O=C(CSc1cccc2cccc(Cl)c12)NCc1cccs1	10	1	-3	103	33	101
COCCCNC(=S)N1CCCN(c2nc3c(C)c(C)ccc3cc2C#N)CC1	69*	1	1	104	7	99
Cc1ccc(-n2cccc2C(=S)N=P(N(C)C)(N(C)C)N(C)C)cc1	65*	2	3	103	21	103
O=C(Oc1cccc2c(O)cccc12)c1ccccc1	60*	1	-12	90	3	88
Cc1ccc(CNC(=O)COC(=O)CCC(=O)c2cccs2)cc1	-6	0	-8	96	1	92
COc1ccc(N(C)C(=O)C2CCCN2S(=O)(=O)c2cccc3nsnc23)c(OC)c1 (configuration not stated)	nt	nt	3	98	nt	98
Cc1nn(-c2ccccc2)c(N)c1N=Nc1ccc(Cl)cc1	81*	2	0	109	6	104
Fc1cccc2sc(Nc3nc4c(F)cccc4s3)nc12	21	0	-2	102	0	103
O=C1CN(c2nc3nonc3nc2N2CCCCC2)CCN1	-19	0	-11	99	0	96
Cc1nc(NC(=O)CSc2nnc(-c3ccncc3)n2C)sc1C	nt	nt	0	101	nt	97
COc1ccc(NC(=O)c2cc3ccc4c5ccccc5[nH]c4c3cc2O)cc1	nt	nt	9	55	nt	68
Cc1nnsc1C(=O)Nc1cc(Cl)ccc1Cl	-17	0	5	117	0	90
CC1=C(C)/C(=N\OS(=O)(=O)c2ccccc2)C=CC1=O	80*	0	2	106	-1	108
C=CCNC(=O)C(=O)Nc1cc2c3c(c1)CCC(=O)N3CCC2	nt	nt	1	95	nt	99
Cc1cc(Cl)ccc1Oc1ncc(CN2CCN(c3ccccc3)CC2)s1	64*	0	7	100	1	106
COc1ccc(-c2cn[nH]c2-c2ccc(OCc3ccc([N+](=O)[O-])cc3)cc2O)cc1	68*	1	8	102	26	110
Cc1cccc(C)c1NC(=S)N(Cc1ccccc1)Cc1cccs1	73*	1	-1	103	9	95
CCCCC(CC)C(=O)Oc1ccc(O)c(C(C)(C)C)c1 (configuration not stated)	91*	0	-3	104	-2	106
O=C(N/N=C/c1cc([N+](=O)[O-])ccc1N1CCCCCC1)c1ccccn1	-8	8	-7	97	22	94
SMILES	WT yeast gro inh	ABCB1 inh	MEKK2mut PB1 HTS	MEKK3 PB1 HTS	ABCG2 inh	MEKK2 WT-MEK5
CC1(C(=O)N(Cc2ccccc2)Cc2ccccc2)CC1(Br)Br (configuration not stated)	83*	0	-1	105	-4	100
COC(=O)c1c(NC(=O)c2ccccc2)sc2c1CC(C)(C)NC2(C)C	-2	8	15	103	5	121
c1coc(CNC2CCCCCCC2)c1	4	0	1	98	5	106
CC(=O)Nc1ccc(N(C(=O)c2ccccn2)C(C(=O)NC2CCCCC2)c2ccc(F)cc2)cc1 (configuration not stated)	nt	nt	-1	96	nt	92
S=C(Nc1ccc(Cl)cc1)c1nc2ccccc2[nH]1	55	0	0	128*	0	110
COc1ccc(OC)c(NC(=O)Cn2cc(C#N)c3cc(Br)ccc32)c1	12	1	9	110	8	118
O=C(NC1CCOCC1)C1CCC(=O)N(CCc2ccc(Cl)cc2)C1 (configuration not stated)	nt	nt	-1	99	nt	100
COc1ccc(OC)c(CNC(=O)C2CCC(=O)N(CCCN3CCCC3=O)C2)c1 (configuration not stated)	nt	nt	-2	98	nt	102
CC(=O)Oc1c(Cl)cc(Cl)cc1/C=C/c1ccc2ccccc2n1	83*	1	8	104	6	104
O=C(Nc1cccc(O)c1)c1cc(-c2ccccc2Cl)on1	nt	nt	0	108	nt	102
CCN(CC)c1ccc(NC(=O)c2cccc(F)c2)c(C)c1	3	0	2	101	1	97
Cc1sc2ncnc(NCC(O)c3ccc([N+](=O)[O-])cc3)c2c1C (configuration not stated)	nt	nt	-1	100	nt	98
COc1ccc(NC(=S)NCc2cccs2)cc1	3	0	-3	96	1	96
O=C(NC1=C(Nc2ccc(F)cc2)C(=O)c2ccccc2C1=O)c1ccc(Cl)cc1	67*	2	-5	95	6	96
O=C(COc1ccc(Cl)cc1Cl)NNC(=S)NCc1ccco1	76*	-1	-7	100	-5	96
CC(C)C(=O)N(c1cc2sc(=O)oc2c2ccccc12)S(=O)(=O)c1cccs1	92*	0	-3	103	-4	94
Cc1cc(NC(=O)CCC(=O)N(CCC(C)C)C(C(=O)NCC2CCCO2)c2ccccc2C)no1 (configuration not stated)	nt	nt	7	101	nt	104
COc1cc(/C=C2\SC(=O)N(Cc3ccc(F)cc3)C2=O)cc([N+](=O)[O-])c1O	62*	0	-2	99	-1	99
CCOc1ccc(NC(=O)N[C@@H](Cc2ccccc2)C(=O)O)cc1	nt	nt	4	98	nt	102
CCC(C)N(CC(=O)Nc1cccc(C)c1C)C(=O)CCl (configuration not stated)	12	1	-1	106	1	107
Cc1ccc(N=c2ssnc2Cl)cc1	8	-1	4	111	-2	107
CCc1ccc(N(CC(=O)NC(C)(C)C)C(=O)CCC(=O)Nc2ccccn2)cc1	nt	nt	2	101	nt	101
Cc1cc(C)c(C#N)c(N2CCCC2)n1	22	0	nt	nt	4	nt

Screening data as filed in PubChem BioAssay.
